High-throughput results from PubChem.
Shown are actives, neighbours in structure and some others; about 1.7% of the full set was active somewhere.
Myeloid diff 2: induction of myeloid progenitor differentiation, primary screen, cell-based, flow cytometry, MLPCN library. AID 624256, 2012. ER-HoxA9 myeloid progenitors, lysozyme-GFP differentiation. 360,000 compounds, 1% hits. calls only at 10 µM;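 active = normalized GFP-positive differentiation at or above the plate's own cutoff, the solvent-only control mean plus 3 SD; inconclusive = no clear call, values can overlap the other calls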;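 also: cells exposed to compound for four days before flow analysis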
Vif imaging: HIV Vif self-association inhibitors, primary screen, imaging, HEK293T, single point; HEK293T cells, Vif self-association by quenched fluorescence, 24 h; inhibition, % at 7.49 µM; 340,000 compounds, 0.35% hits; AID 602346, 2012; in the data active = inhibition above about 50%, passing the limit was not always enough; inconclusive = no clear call, values can overlap the other calls; inactive = below about 31%
T cell modulator: modulators of CD8 T cell-vesicle binding, primary screen, mouse 2C CD8+ T cells, flow cytometry. 2C CD8+ T cell-vesicle binding; active compounds read low. response (vesicle binding), % at 7 µM. 330,000 compounds, 0.068% hits. AID 2052, 2009;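 active = response, share of CD8 T cells binding vesicles, and their 90th percentile fluorescence all below set limits, cut at about 80% in these data, passing the limit was not always enough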;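 also: values below 100% mean blocked vesicle binding to the CD8+ T cells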
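Read-out – percent CD8+ FL2 mean versus row control · System – murine 2C transgenic CD8+ T lymphocytes · Times – 1.5 h cell–vesicle binding at 37 °C, then 20 min icy labelling · Control set – naked vesicles low, QL9 vesicles with vehicle high · Detection – cytometric PE anti-B7-1 and Alexa647 anti-CD8 signals after 1% paraformaldehyde fixation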
Pemphigus Ab inh: inhibitors of pemphigus antibody binding to DSG3, primary screen, biochemical, bead-based, flow cytometry, scFv-GFP | DSG3-coupled beads, scFv-anti-DSG3-GFP binding; active compounds read low | binding (percent of control), % at 10 µM | 310,000 compounds, 0.48% hits | AID 588358, 2011;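 active = binding more than 3 SD below its plate's average and above zero; inconclusive = below that plate limit but binding exactly zero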;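 also: hits lower antibody fragment binding to DSG3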
Target sequence (P32926 whole entry, looked up, the tested form may be a part): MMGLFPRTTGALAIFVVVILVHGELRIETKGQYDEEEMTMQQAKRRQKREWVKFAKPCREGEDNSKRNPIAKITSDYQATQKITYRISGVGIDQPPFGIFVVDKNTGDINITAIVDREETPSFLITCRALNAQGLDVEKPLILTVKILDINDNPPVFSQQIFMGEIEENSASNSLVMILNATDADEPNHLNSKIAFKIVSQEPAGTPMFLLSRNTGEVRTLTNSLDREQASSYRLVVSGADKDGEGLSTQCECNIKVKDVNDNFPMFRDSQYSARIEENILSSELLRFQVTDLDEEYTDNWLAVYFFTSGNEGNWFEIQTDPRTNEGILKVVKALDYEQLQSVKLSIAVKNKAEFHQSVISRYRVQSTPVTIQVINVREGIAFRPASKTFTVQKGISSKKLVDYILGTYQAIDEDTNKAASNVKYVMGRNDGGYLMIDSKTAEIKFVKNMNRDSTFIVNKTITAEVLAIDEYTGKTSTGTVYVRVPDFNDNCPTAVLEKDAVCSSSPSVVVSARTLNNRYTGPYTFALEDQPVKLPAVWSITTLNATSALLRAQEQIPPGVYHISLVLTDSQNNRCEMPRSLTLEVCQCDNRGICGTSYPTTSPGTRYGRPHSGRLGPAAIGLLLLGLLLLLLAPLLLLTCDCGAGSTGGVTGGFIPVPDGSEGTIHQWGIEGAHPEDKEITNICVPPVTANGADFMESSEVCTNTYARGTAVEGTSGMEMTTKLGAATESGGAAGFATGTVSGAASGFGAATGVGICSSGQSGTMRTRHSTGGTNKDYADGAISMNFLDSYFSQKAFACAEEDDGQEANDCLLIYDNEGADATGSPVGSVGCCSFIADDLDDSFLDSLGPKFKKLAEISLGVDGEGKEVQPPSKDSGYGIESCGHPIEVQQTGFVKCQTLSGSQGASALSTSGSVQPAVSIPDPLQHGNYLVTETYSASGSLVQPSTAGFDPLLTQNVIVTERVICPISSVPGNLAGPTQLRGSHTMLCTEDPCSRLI
Myeloid diff CP1: inducers of myeloid progenitor differentiation, confirmation, cell-based, GFP/Mac1 flow cytometry, cherry pick 01. shares compounds with Myeloid diff 2. ER-HoxA9 myeloid progenitors, GFP/Mac1 double-positive flow. calls only. 2,300 compounds, 2% hits. AID 651706, 2012;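 active = share of green or green-and-red cells above 9 and 9% in run 1 or 4 and 3% in run 2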
GFP autofluor: flagged as fluorescent in myeloid differentiation counter-screen. 2,300 compounds, 7.4% hits. fluorescence response, % (no concentration beside the values). shares compounds with Myeloid diff 2. ER-HoxA9 myeloid progenitors, no estrogen, GFP autofluorescence flow cytometry; vehicle wells 0%, positive control 100%;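 active = over 5% cells positive for green fluorescent reporter, or over 2% positive for both it and APC stain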
Hits are given with their value; i = inactive; ? = inconclusive; nt = not tested or not shown; + = active, no number.

SMILES | Myeloid diff 2 | Vif imaging | T cell modulator | Pemphigus Ab inh | Myeloid diff CP1 | GFP autofluor
S=C(NCc1ccncc1)Nc1ccccc1 | i | i | i | i | nt | nt
CCN(CC)C(=O)c1ccc2sc([C@@H]3O[C@H](CO)[C@H](O)[C@H](O)[C@H]3O)nc2c1 | i | i | nt | nt | nt | nt
Cc1cc(=O)[nH]c(SCCOc2cccc(C(F)(F)F)c2)n1 | nt | i | i | i | i | i
CC1=C(C(=O)N2CCOCC2)CC(CC(=O)NCC2CCCCC2)C(=O)N1Cc1ccc(C(C)(C)C)cc1 (configuration not stated) | i | i | nt | nt | nt | nt
Cc1cccc(C(=O)OCC(=O)NC(=O)NC2CCCCC2)c1 | i | i | nt | i | nt | nt
O=C(O)CCC(=O)NNC(=O)c1ccc(-c2ccccc2)cc1 | i | i | i | i | i | i
COCCN1C(=O)CSCC1(C)C(=O)NCc1ccccc1 (configuration not stated) | i | nt | nt | nt | nt | nt
O=C(O)c1ccccc1Nc1ccc([N+](=O)[O-])cc1 | i | i | i | i | + | i
O=C1CCC(C(=O)N2CCCO2)CN1Cc1cccc(C(F)(F)F)c1 (configuration not stated) | i | nt | nt | i | nt | nt
COc1cccc(CN(C(=O)Cc2c[nH]c3ccccc23)C(C(=O)NC2CCCCC2)c2cccs2)c1 (configuration not stated) | i | i | i | i | nt | nt
O=C(Cn1c(=O)n(Cc2ccco2)c(=O)c2cc(Cl)ccc21)NCC1CCCO1 (configuration not stated) | + | i | i | i | i | i
CC(=O)Nc1ccc(NC(=O)C2CC(=O)N(Cc3ccccc3)C2)cc1 (configuration not stated) | i | i | i | i | nt | nt
O=[N+]([O-])c1cccc(/C=C/c2ccc3cccc(O)c3n2)c1 | i | i | i | i | nt | nt
COc1ccc2nc3ccccc3nc2c1NC(=O)c1ccc(Br)cc1 | + | i | i | i | i | 5.4
CC1(C)C2CCC1(C)C(SC(=N)N)C2 (configuration not stated) | i | i | nt | nt | i | i
CCOc1cc(/C=C2\N=C(C)OC2=O)cc(Br)c1OCC(=O)OC | + | i | i | i | i | i
CCOC(=O)Nc1nc(C)c(C(=O)c2ccc(Cl)cc2)s1 | i | i | i | i | i | i
CN1CCN(c2cc3c(c4c2[nH]c2ccccc24)C(=O)CC(C)(C)C3)CC1 | i | i | i | i | i | i
Cc1cc(Br)c2c(c1)[C@](O)(c1cn(C)c3ccccc13)C(=O)N2C | i | nt | nt | nt | nt | nt
CCOC(=O)C1CCN(C(=O)CCc2nnc3ccc(NCc4ccco4)nn23)CC1 | + | i | i | i | i | i
COc1cc(NC(=O)COC(=O)/C=C/c2ccccc2Cl)cc(OC)c1 | i | i | i | i | i | i
CCOC(=O)c1c(C)[nH]c(C(=O)COC(=O)c2ccc(F)c(S(=O)(=O)N3CCOCC3)c2)c1C | + | i | i | nt | i | i
CC1=NN(c2ccccc2)C(=O)C1C=Nc1ccccc1O (configuration not stated) | + | i | i | i | i | i
Cc1ccc(/C=N/Nc2nc3ccccc3s2)o1 | i | i | i | i | i | i
COc1ccc(-c2ccc3oc(-c4ccc(OC)cc4)c(C#CCO)c3c2)cc1 | + | i | i | i | i | i
SMILES | Myeloid diff 2 | Vif imaging | T cell modulator | Pemphigus Ab inh | Myeloid diff CP1 | GFP autofluor
CCOc1ccc(-n2c(SCc3ccc(C(=O)OC)o3)nc3c(c2=O)SCC3)cc1 | i | i | i | i | nt | nt
COC(=O)c1c(C)[nH]c(C=O)c1-c1ccccc1 | i | i | i | i | nt | nt
O=c1[nH]c(/C=C2\C=Nc3ccccc32)c(O)n1Cc1ccccc1F | i | i | i | i | i | i
Cc1[nH]nc2c1C1(C(=O)N(Cc3ccc(Cl)cc3)c3ccccc31)C(C#N)=C(N)O2 (configuration not stated) | i | i | i | i | i | i
CCc1noc(C)c1C(=O)N(C)CC(=O)Nc1ccc(Cl)c(Cl)c1 | i | i | i | i | nt | nt
Cn1c(SCC(=O)O)nnc1C1CCCCC1 | + | i | i | i | i | i
O=C(COC(=O)c1ncc(Cl)c(Cl)c1Cl)NCCc1ccccc1 | i | i | i | i | nt | nt
O=C(NCc1ccccc1)C1C(c2ccc3c(c2)OCO3)=Nc2ccccc2N1C(=O)c1ccccc1 (configuration not stated) | i | nt | nt | nt | nt | nt
CCCCNC(=O)c1onc(CSc2ccc(OC)cc2)c1C(=O)O | i | i | i | i | nt | nt
COCc1c(C(=O)OCC(=O)NCc2ccco2)oc2ccccc12 | i | i | i | i | nt | nt
COc1ccc2nc(N3C(=O)/C(=C/c4ccccc4)NC3=S)sc2c1 | i | i | i | i | i | 7.0
CCc1nc2ccc(C(=O)NCc3cccs3)cn2c1N(C)Cc1nccs1 | i | i | nt | nt | nt | nt
O=C(CN1CCN(Cc2ccccc2)CC1)NNC(=O)c1ccccc1 | i | nt | i | i | i | i
O=C(NCCc1ccccc1)c1ccccc1NS(=O)(=O)N1CCCC1 | i | i | i | i | i | i
CC1=C(C(=O)Nc2ccccc2C(=O)NCc2ccccc2)SCCO1 | i | i | i | i | nt | nt
C=CCN1C=C/C(=C\C=C(C#N)C#N)c2ccccc21 | + | i | i | i | i | i
CCc1cc(C(=O)c2ccccc2OC)c(N)s1 | i | i | i | i | i | i
Oc1ccccc1N=Cc1c(O)ccc2ccccc12 | + | nt | nt | i | i | i
Cc1ccc(C=Nc2ccc(N(C)C)cc2)o1 | i | nt | i | i | i | i
O=C1/C(=C\c2ccco2)CCC/C1=C\c1ccco1 | + | i | i | i | i | 37.4
O=C(CC1C(=O)NCCN1Cc1cccc(F)c1)NCCCCCN1CCOCC1 (configuration not stated) | i | i | i | i | nt | nt
Cc1ccc(-c2nnn(CC(=O)N(CC(=O)NC(C)C)c3cnc4ccccc4c3)n2)o1 | i | i | i | i | nt | nt
CN(C)c1ccc(C=NN2C(=O)CSC2=S)c(Cl)c1 | + | i | nt | i | i | i
Cc1cc(C)cc(N2C(N)=NC(N)=NC2c2ccccc2F)c1 (configuration not stated) | i | i | i | i | i | i
CC1(C(=O)O)CCCN1C(=O)c1cc2ccccc2s1 (configuration not stated) | i | i | nt | nt | nt | nt
Cc1cc(C)n2c(NC3CCCC3)c(-c3cc4ccccc4o3)nc2n1 | i | nt | nt | nt | i | i
COc1ccc(C(O)c2ncc(-c3cccc(C(F)(F)F)c3)[nH]2)cc1 (configuration not stated) | i | i | nt | nt | nt | nt
